{
  "source": "ChEMBL document CHEMBL3797186",
  "about": "“Single Residue Substitutions That Confer Voltage-Gated Sodium Ion Channel Subtype Selectivity in the NaV1.7 Inhibitory Peptide GpTx-1” (J Med Chem, 2016)",
  "format_in_all_cases": "cell-based",
  "key": {"[1]": {"biological_target": "T1, Sodium channel protein type 5 subunit alpha (Homo sapiens, UniProt Q14524)", "T1 sequence (Q14524 whole entry)": "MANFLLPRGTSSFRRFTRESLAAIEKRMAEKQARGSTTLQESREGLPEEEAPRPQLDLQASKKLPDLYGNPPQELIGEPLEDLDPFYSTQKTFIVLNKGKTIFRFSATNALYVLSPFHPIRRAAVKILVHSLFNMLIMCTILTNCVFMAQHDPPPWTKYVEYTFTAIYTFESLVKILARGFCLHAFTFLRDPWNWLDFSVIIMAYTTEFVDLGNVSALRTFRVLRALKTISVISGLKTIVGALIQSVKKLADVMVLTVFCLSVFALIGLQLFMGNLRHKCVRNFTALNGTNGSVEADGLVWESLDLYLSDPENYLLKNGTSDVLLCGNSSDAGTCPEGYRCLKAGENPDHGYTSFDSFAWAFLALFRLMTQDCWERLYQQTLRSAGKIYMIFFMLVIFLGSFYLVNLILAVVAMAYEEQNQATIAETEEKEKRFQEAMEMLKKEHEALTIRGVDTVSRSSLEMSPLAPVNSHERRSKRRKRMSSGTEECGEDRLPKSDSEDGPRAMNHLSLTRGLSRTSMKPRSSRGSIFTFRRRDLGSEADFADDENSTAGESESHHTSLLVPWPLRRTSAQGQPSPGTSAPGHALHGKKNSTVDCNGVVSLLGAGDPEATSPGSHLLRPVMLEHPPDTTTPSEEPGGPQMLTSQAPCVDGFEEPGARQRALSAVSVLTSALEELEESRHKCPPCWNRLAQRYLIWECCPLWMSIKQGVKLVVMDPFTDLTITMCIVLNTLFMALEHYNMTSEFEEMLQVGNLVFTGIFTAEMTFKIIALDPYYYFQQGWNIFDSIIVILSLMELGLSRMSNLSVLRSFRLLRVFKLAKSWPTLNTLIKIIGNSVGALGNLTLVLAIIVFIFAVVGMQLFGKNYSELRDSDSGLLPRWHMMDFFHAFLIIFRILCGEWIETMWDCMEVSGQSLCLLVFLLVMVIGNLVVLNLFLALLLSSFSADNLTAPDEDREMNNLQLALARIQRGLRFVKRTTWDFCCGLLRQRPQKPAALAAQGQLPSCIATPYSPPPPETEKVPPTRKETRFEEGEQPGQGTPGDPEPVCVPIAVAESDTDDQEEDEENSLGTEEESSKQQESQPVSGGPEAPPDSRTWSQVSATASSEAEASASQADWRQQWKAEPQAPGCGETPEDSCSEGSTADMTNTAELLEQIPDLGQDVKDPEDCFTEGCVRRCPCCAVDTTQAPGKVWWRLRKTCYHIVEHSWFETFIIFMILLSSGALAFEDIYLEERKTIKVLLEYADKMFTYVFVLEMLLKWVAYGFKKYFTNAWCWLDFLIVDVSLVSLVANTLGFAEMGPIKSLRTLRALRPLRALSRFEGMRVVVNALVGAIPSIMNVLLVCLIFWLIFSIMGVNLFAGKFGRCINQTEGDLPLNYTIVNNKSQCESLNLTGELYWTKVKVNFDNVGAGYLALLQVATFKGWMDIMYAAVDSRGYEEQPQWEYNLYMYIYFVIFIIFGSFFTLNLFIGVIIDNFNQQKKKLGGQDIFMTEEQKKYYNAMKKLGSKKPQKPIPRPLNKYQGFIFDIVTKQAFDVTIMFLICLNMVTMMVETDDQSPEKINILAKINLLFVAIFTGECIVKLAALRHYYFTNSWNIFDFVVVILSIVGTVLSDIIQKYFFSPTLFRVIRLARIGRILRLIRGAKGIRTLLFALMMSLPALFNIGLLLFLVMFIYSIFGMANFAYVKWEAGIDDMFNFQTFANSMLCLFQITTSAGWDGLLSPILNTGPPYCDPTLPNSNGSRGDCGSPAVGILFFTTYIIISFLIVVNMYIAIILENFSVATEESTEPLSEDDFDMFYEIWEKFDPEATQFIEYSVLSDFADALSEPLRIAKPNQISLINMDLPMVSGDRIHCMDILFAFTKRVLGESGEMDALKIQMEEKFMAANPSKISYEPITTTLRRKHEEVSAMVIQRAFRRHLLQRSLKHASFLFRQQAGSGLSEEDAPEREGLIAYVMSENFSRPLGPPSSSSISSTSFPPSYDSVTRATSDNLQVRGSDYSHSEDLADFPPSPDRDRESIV", "assay": "Inhibition of human Nav1.5 expressed in HEK293 cells by whole cell patch clamp electrophysiology method", "outline": "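Stable HEK293 line expressing human NaV1.5, recorded on the PatchXpress 7000A. Percent inhibition versus concentration was pooled from at least 10 cells, with two to three points per concentration. The pooled set was fitted with a four-parameter Hill equation to give a single IC50 curve.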"}, "[2]": {"biological_target": "T1, Sodium channel protein type 5 subunit alpha", "assay": "Inhibition of human Nav1.5 expressed in HEK293 cells assessed as inward peak current by ion-works quattro patch clamp electrophysiology method", "outline": "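Stable HEK293 line expressing human NaV1.5, recorded by population patch clamp on the IonWorks Quattro.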"}, "[3]": {"biological_target": "Sodium channel protein type 9 subunit alpha (Homo sapiens, UniProt Q15858)", "sequence (Q15858 whole entry)": "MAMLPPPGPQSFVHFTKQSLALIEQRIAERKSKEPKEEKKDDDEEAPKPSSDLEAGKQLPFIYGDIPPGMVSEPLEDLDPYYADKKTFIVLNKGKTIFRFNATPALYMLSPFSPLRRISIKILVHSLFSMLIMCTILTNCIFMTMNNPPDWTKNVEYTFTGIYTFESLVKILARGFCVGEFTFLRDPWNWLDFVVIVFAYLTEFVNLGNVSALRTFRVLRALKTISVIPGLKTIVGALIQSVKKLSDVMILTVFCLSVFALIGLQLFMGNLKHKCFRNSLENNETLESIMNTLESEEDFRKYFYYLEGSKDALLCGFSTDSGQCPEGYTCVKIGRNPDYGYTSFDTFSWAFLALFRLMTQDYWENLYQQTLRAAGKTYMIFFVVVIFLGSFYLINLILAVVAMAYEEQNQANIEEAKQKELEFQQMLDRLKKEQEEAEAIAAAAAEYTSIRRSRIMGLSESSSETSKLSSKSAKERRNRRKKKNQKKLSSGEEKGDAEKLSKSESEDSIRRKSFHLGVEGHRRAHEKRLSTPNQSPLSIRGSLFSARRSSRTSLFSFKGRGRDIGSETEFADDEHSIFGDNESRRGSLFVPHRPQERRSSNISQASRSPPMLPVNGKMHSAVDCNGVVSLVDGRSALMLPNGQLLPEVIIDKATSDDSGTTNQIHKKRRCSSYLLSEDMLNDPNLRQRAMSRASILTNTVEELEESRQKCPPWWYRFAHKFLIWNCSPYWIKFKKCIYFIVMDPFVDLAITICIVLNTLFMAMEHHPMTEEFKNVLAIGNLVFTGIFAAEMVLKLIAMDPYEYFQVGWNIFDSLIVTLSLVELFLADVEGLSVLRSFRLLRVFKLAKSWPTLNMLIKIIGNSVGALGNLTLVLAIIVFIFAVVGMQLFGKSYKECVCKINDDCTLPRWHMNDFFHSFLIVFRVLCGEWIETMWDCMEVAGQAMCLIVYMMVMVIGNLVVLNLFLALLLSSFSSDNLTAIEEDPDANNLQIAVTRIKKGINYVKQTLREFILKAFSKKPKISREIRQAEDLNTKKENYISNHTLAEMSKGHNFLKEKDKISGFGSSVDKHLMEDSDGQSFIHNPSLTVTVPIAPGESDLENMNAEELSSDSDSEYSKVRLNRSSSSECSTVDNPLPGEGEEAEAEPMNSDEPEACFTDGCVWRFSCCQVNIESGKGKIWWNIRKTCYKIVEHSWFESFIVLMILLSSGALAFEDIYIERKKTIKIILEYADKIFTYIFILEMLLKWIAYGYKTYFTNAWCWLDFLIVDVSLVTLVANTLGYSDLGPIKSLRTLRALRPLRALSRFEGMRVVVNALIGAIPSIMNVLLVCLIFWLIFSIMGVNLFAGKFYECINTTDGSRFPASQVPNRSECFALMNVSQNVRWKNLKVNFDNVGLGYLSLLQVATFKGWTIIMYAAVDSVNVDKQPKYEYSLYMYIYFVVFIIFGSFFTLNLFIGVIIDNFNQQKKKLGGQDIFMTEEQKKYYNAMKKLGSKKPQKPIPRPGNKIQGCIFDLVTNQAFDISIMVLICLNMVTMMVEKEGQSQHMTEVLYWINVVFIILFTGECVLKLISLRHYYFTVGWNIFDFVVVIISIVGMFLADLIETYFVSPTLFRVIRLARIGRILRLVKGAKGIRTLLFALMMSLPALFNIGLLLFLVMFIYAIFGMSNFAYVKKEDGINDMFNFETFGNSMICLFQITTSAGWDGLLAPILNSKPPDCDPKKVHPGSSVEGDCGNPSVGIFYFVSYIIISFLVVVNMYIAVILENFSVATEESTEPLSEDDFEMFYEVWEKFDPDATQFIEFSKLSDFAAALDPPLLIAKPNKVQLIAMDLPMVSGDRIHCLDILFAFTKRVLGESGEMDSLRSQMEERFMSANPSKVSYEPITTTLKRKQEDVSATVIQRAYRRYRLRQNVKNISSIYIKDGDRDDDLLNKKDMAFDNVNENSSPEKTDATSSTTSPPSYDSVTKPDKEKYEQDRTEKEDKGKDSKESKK", "assay": "Inhibition of human Nav1.7 expressed in HEK293 cells assessed as inward peak current by ion-works quattro patch clamp electrophysiology method"}},
  "note": "Positions of bridges follow the written chain, without caps; N, C: chain ends. Non-standard residues stand in square brackets, D forms with d. Residues, ends and D or L forms follow the SMILES beside them. 1Nal = N[C@@H](Cc1cccc2ccccc12)C(=O)O; Lys(Me2) = CN(C)CCCC[C@H](N)C(=O)O",
  "data": [
    {"smiles": "CC[C@H](C)[C@@H]1NC(=O)[C@@H]2CSSC[C@@H]3NC(=O)[C@H](C(C)C)NC(=O)[C@H](CC(C)C)NC(=O)[C@H](CC(N)=O)NC(=O)[C@@H]4CCCN4C(=O)[C@H](CCCNC(=N)N)NC(=O)[C@H](CSSC[C@H](NC(=O)[C@@H](N)CC(=O)O)C(=O)N[C@@H](CC(C)C)C(=O)NCC(=O)N[C@@H](Cc4ccccc4)C(=O)N[C@@H](CCSC)C(=O)N[C@@H](CCCNC(=N)N)C(=O)N[C@@H](CCCCN)C(=O)N2)NC(=O)[C@H](CSSC[C@@H](C(=O)N[C@@H](CCCCN)C(=O)N[C@@H](Cc2ccc(O)cc2)C(=O)N[C@H](C(=O)N[C@@H](Cc2ccccc2)C(N)=O)C(C)C)NC(=O)[C@H](Cc2cccc4ccccc24)NC(=O)[C@H](CCCCN)NC(=O)[C@H](Cc2cnc[nH]2)NC(=O)[C@H]([C@@H](C)O)NC(=O)[C@H](CCCNC(=N)N)NC(=O)[C@H](CO)NC3=O)NC(=O)[C@H](CCCCN)NC(=O)[C@H](CC(=O)O)NC(=O)[C@H](CC(N)=O)NC(=O)[C@H](CC(=O)O)NC(=O)[C@@H]2CCCN2C1=O", "note": "(H-DCLGFMRKCIPDNDKCCRPNLVCSRTHK[1Nal]CKYVF-NH2; disulfide 2-17, 9-23, 16-30)", "values": [
      {"measurement": "IC50", "setting": "[1]", "result": "> 10", "unit": "µM"},
      {"measurement": "IC50", "setting": "[2]", "result": "> 5", "unit": "µM"}
    ]},
    {"smiles": "CC[C@H](C)[C@@H]1NC(=O)[C@@H]2CSSC[C@@H]3NC(=O)[C@H](C(C)C)NC(=O)[C@H](CC(C)C)NC(=O)[C@H](CC(N)=O)NC(=O)[C@@H]4CCCN4C(=O)[C@H](CCCN/C(=N/C)NC)NC(=O)[C@H](CSSC[C@H](NC(=O)[C@@H](N)CC(=O)O)C(=O)N[C@@H](CC(C)C)C(=O)NCC(=O)N[C@@H](Cc4ccccc4)C(=O)N[C@@H](CCSC)C(=O)N[C@@H](CCCNC(=N)N)C(=O)N[C@@H](CCCCN)C(=O)N2)NC(=O)[C@H](CSSC[C@@H](C(=O)N[C@@H](CCCCN)C(=O)N[C@@H](Cc2ccc(O)cc2)C(=O)N[C@H](C(=O)N[C@@H](Cc2ccccc2)C(N)=O)C(C)C)NC(=O)[C@H](Cc2c[nH]c4ccccc24)NC(=O)[C@H](CCCCN)NC(=O)[C@H](Cc2cnc[nH]2)NC(=O)[C@H]([C@@H](C)O)NC(=O)[C@H](CCCNC(=N)N)NC(=O)[C@H](CO)NC3=O)NC(=O)[C@H](CCCCN)NC(=O)[C@H](CC(=O)O)NC(=O)[C@H](CC(N)=O)NC(=O)[C@H](CC(=O)O)NC(=O)[C@@H]2CCCN2C1=O", "values": [
      {"measurement": "IC50", "setting": "[1]", "result": "> 10", "unit": "µM"},
      {"measurement": "IC50", "setting": "[2]", "result": "> 5", "unit": "µM"}
    ]},
    {"smiles": "CC[C@H](C)[C@@H]1NC(=O)[C@@H]2CSSC[C@@H]3NC(=O)[C@H](C(C)C)NC(=O)[C@H](CC(C)C)NC(=O)[C@H](CC(N)=O)NC(=O)[C@@H]4CCCN4C(=O)[C@H](CCCNC(=N)N)NC(=O)[C@H](CSSC[C@H](NC(=O)[C@@H](N)CC(=O)O)C(=O)N[C@@H](CC(C)C)C(=O)NCC(=O)N[C@@H](Cc4ccccc4)C(=O)N[C@@H](CCSC)C(=O)N[C@@H](CCCNC(=N)N)C(=O)N[C@@H](CCCCN)C(=O)N2)NC(=O)[C@H](CSSC[C@@H](C(=O)N[C@@H](CCCCN)C(=O)N[C@@H](Cc2ccc(O)cc2)C(=O)N[C@H](C(=O)N[C@@H](Cc2ccccc2)C(=O)O)C(C)C)NC(=O)[C@H](Cc2c[nH]c4ccccc24)NC(=O)[C@H](CCCCN)NC(=O)[C@H](Cc2cnc[nH]2)NC(=O)[C@H]([C@@H](C)O)NC(=O)[C@H](CCCNC(=N)N)NC(=O)[C@H](CO)NC3=O)NC(=O)[C@H](CCCCN)NC(=O)[C@H](CC(=O)O)NC(=O)[C@H](CC(N)=O)NC(=O)[C@H](CC(=O)O)NC(=O)[C@@H]2CCCN2C1=O", "note": "(stereo in doubt)", "values": [
      {"measurement": "IC50", "setting": "[1]", "result": "> 10", "unit": "µM"},
      {"measurement": "IC50", "setting": "[2]", "result": "> 5", "unit": "µM"}
    ]},
    {"smiles": "CC[C@H](C)[C@@H]1NC(=O)[C@@H]2CSSC[C@@H]3NC(=O)[C@H](C(C)C)NC(=O)[C@H](CC(C)C)NC(=O)[C@H](CC(N)=O)NC(=O)[C@@H]4CCCN4C(=O)[C@H](CCCCN(C)C)NC(=O)[C@H](CSSC[C@H](NC(=O)[C@@H](N)CC(=O)O)C(=O)N[C@@H](CC(C)C)C(=O)NCC(=O)N[C@@H](Cc4ccccc4)C(=O)N[C@@H](CCSC)C(=O)N[C@@H](CCCNC(=N)N)C(=O)N[C@@H](CCCCN)C(=O)N2)NC(=O)[C@H](CSSC[C@@H](C(=O)N[C@@H](CCCCN)C(=O)N[C@@H](Cc2ccc(O)cc2)C(=O)N[C@H](C(=O)N[C@@H](Cc2ccccc2)C(N)=O)C(C)C)NC(=O)[C@H](Cc2c[nH]c4ccccc24)NC(=O)[C@H](CCCCN)NC(=O)[C@H](Cc2cnc[nH]2)NC(=O)[C@H]([C@@H](C)O)NC(=O)[C@H](CCCNC(=N)N)NC(=O)[C@H](CO)NC3=O)NC(=O)[C@H](CCCCN)NC(=O)[C@H](CC(=O)O)NC(=O)[C@H](CC(N)=O)NC(=O)[C@H](CC(=O)O)NC(=O)[C@@H]2CCCN2C1=O", "note": "(H-DCLGFMRKCIPDNDKCC[Lys(Me2)]PNLVCSRTHKWCKYVF-NH2; disulfide 2-17, 9-23, 16-30)", "values": [
      {"measurement": "IC50", "setting": "[1]", "result": "> 10", "unit": "µM"},
      {"measurement": "IC50", "setting": "[2]", "result": "> 5", "unit": "µM"}
    ]},
    {"smiles": "CC[C@H](C)[C@@H]1NC(=O)[C@@H]2CSSC[C@@H]3NC(=O)[C@H](C(C)C)NC(=O)[C@H](CC(C)C)NC(=O)[C@H](CC(N)=O)NC(=O)[C@@H]4CCCN4C(=O)[C@H](CCCNC(=N)N)NC(=O)[C@H](CSSC[C@H](NC(=O)[C@@H](N)CC(=O)O)C(=O)N[C@@H](CC(C)C)C(=O)NCC(=O)N[C@@H](Cc4ccccc4)C(=O)N[C@@H](CCCCN)C(=O)N[C@@H](CCCNC(=N)N)C(=O)N[C@@H](CCCCN)C(=O)N2)NC(=O)[C@H](CSSC[C@@H](C(=O)N[C@@H](CCCCN)C(=O)N[C@@H](Cc2ccc(O)cc2)C(=O)N[C@H](C(=O)N[C@@H](Cc2ccccc2)C(N)=O)C(C)C)NC(=O)[C@H](Cc2c[nH]c4ccccc24)NC(=O)[C@H](CCCCN)NC(=O)[C@H](Cc2cnc[nH]2)NC(=O)[C@H]([C@@H](C)O)NC(=O)[C@H](CCCNC(=N)N)NC(=O)[C@H](CO)NC3=O)NC(=O)[C@H](CCCCN)NC(=O)[C@H](CC(=O)O)NC(=O)[C@H](CC(N)=O)NC(=O)[C@H](CC(=O)O)NC(=O)[C@@H]2CCCN2C1=O", "note": "(H-DCLGFKRKCIPDNDKCCRPNLVCSRTHKWCKYVF-NH2; disulfide 2-17, 9-23, 16-30)", "values": [
      {"measurement": "IC50", "setting": "[3]", "result": "> 5", "unit": "µM"},
      {"measurement": "IC50", "setting": "[2]", "result": "> 5", "unit": "µM"}
    ]},
    {"smiles": "CC[C@H](C)[C@@H]1NC(=O)[C@@H]2CSSC[C@@H]3NC(=O)[C@H](C(C)C)NC(=O)[C@H](CC(C)C)NC(=O)[C@H](CC(N)=O)NC(=O)[C@@H]4CCCN4C(=O)[C@H](CCCNC(=N)N)NC(=O)[C@H](CSSC[C@H](NC(=O)[C@@H](N)CC(=O)O)C(=O)N[C@@H](CC(C)C)C(=O)NCC(=O)N[C@@H](Cc4ccccc4)C(=O)N[C@@H](CCSC)C(=O)N[C@@H](CCCNC(=N)N)C(=O)N[C@@H](CCCCN)C(=O)N2)NC(=O)[C@H](CSSC[C@@H](C(=O)N[C@@H](CCCCN)C(=O)N[C@@H](Cc2ccc(O)cc2)C(=O)N[C@H](C(=O)N[C@@H](Cc2ccccc2)C(N)=O)C(C)C)NC(=O)[C@H](Cc2c[nH]c4ccccc24)NC(=O)[C@H](CCCCN)NC(=O)[C@H](Cc2cnc[nH]2)NC(=O)[C@H]([C@@H](C)O)NC(=O)[C@H](CCCNC(=N)N)NC(=O)[C@H](CO)NC3=O)NC(=O)[C@H](CCCCN)NC(=O)[C@H](CC(=O)O)NC(=O)[C@H](CC(N)=O)NC(=O)[C@H](CC(=O)O)NC(=O)[C@H](Cc2c[nH]c3ccccc23)NC1=O", "note": "(H-DCLGFMRKCIWDNDKCCRPNLVCSRTHKWCKYVF-NH2; disulfide 2-17, 9-23, 16-30)", "values": [
      {"measurement": "IC50", "setting": "[3]", "result": 0.08, "unit": "µM"},
      {"measurement": "IC50", "setting": "[2]", "result": "> 5", "unit": "µM"}
    ]},
    {"smiles": "CC[C@H](C)[C@@H]1NC(=O)[C@@H]2CSSC[C@@H]3NC(=O)[C@H](C(C)C)NC(=O)[C@H](CC(C)C)NC(=O)[C@H](CC(N)=O)NC(=O)[C@@H]4CCCN4C(=O)[C@H](CCCNC(=N)N)NC(=O)[C@H](CSSC[C@H](NC(=O)[C@@H](N)CC(=O)O)C(=O)N[C@@H](CC(C)C)C(=O)NCC(=O)N[C@@H](Cc4ccccc4)C(=O)N[C@@H](CCSC)C(=O)N[C@@H](CCCNC(=N)N)C(=O)N[C@@H](CCCCN)C(=O)N2)NC(=O)[C@H](CSSC[C@@H](C(=O)N[C@@H](CCCCN)C(=O)N[C@@H](Cc2ccc(O)cc2)C(=O)N[C@@H](Cc2cccc4ccccc24)C(=O)N[C@@H](Cc2ccccc2)C(N)=O)NC(=O)[C@H](Cc2c[nH]c4ccccc24)NC(=O)[C@H](CCCCN)NC(=O)[C@H](Cc2cnc[nH]2)NC(=O)[C@H]([C@@H](C)O)NC(=O)[C@H](CCCNC(=N)N)NC(=O)[C@H](CO)NC3=O)NC(=O)[C@H](CCCCN)NC(=O)[C@H](CC(=O)O)NC(=O)[C@H](CC(N)=O)NC(=O)[C@H](CC(=O)O)NC(=O)[C@@H]2CCCN2C1=O", "note": "(H-DCLGFMRKCIPDNDKCCRPNLVCSRTHKWCKY[1Nal]F-NH2; disulfide 2-17, 9-23, 16-30)", "values": [
      {"measurement": "IC50", "setting": "[3]", "result": 0.07, "unit": "µM"},
      {"measurement": "IC50", "setting": "[2]", "result": "> 5", "unit": "µM"}
    ]},
    {"smiles": "CC[C@H](C)[C@@H]1NC(=O)[C@@H]2CSSC[C@@H]3NC(=O)[C@H](C(C)C)NC(=O)[C@H](CC(C)C)NC(=O)[C@H](CC(N)=O)NC(=O)[C@@H]4CCCN4C(=O)[C@H](CCCNC(=N)N)NC(=O)[C@H](CSSC[C@H](NC(=O)[C@@H](N)CC(=O)O)C(=O)N[C@@H](CC(C)C)C(=O)NCC(=O)N[C@@H](Cc4ccccc4)C(=O)N[C@@H](CCSC)C(=O)N[C@@H](CCCNC(=N)N)C(=O)N[C@@H](CCCCN)C(=O)N2)NC(=O)[C@H](CSSC[C@@H](C(=O)N[C@@H](CCCCN)C(=O)N[C@@H](Cc2ccc(O)cc2)C(=O)N[C@H](C(=O)N[C@@H](CCCCN)C(N)=O)C(C)C)NC(=O)[C@H](Cc2c[nH]c4ccccc24)NC(=O)[C@H](CCCCN)NC(=O)[C@H](Cc2cnc[nH]2)NC(=O)[C@H]([C@@H](C)O)NC(=O)[C@H](CCCNC(=N)N)NC(=O)[C@H](CO)NC3=O)NC(=O)[C@H](CCCCN)NC(=O)[C@H](CC(=O)O)NC(=O)[C@H](CC(N)=O)NC(=O)[C@H](CC(=O)O)NC(=O)[C@@H]2CCCN2C1=O", "note": "(H-DCLGFMRKCIPDNDKCCRPNLVCSRTHKWCKYVK-NH2; disulfide 2-17, 9-23, 16-30)", "values": [
      {"measurement": "IC50", "setting": "[3]", "result": "> 5", "unit": "µM"},
      {"measurement": "IC50", "setting": "[2]", "result": "> 5", "unit": "µM"}
    ]}
  ]
}
